Holding throughout (format): functional, organism-based
For test [1], the system named is Leishmania infantum. The experiment in a line: Antileishmanial activity against GFP-tagged at NH2 terminus Leishmania infantum promastigotes overexpressing LiABCG6 assessed as cell viability after 72 hrs by MTT assay. The gist of the method:
(§1)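 L. infantum promastigotes (strain MHOM/ES/1993/BCN-99) grown at 28°C in modified RPMI 1640 with 20% heat-inactivated fetal bovine serum. Drug sensitivity was measured by MTT-based assay. IC50 was taken as the drug concentration giving half-maximal inhibition of cellular growth rate.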
(Tetrazolium dyes change colour on reduction, which living cells bring about.)

In test [2] the test system is Leishmania infantum. Put plainly: Antileishmanial activity against Leishmania infantum promastigotes overexpressing LiABCG6 assessed as cell viability after 72 hrs by MTT assay. The procedure, abridged:
as §1

The subject of test [3] is Leishmania infantum. Put plainly: Antileishmanial activity against GFP-tagged at COOH terminus Leishmania infantum promastigotes overexpressing LiABCG6 assessed as cell viability after 72 hrs by MTT assay. The gist of the method:
as §1

Nine molecules from ChEMBL document CHEMBL1275503, “Characterization of an ABCG-like transporter from the protozoan parasite Leishmania with a role in drug resistance and transbilayer lipid movement” (Antimicrob Agents Chemother, 2008) can be followed below.

SMILES strings stand for the structures.

The term IC50 denotes the point on the concentration scale where inhibition reaches its midpoint.

As for `CCCCCCCCCCCCCCCCCCOP(=O)([O-])OC1CC[N+](C)(C)CC1` [PERIFOSINE], the results for the IC50 in the test with Leishmania infantum [1], in the test with Leishmania infantum [2] and in the test with Leishmania infantum [3] were 4.2 µM, 11 µM and 12.2 µM, respectively.

For `CCN(CC)CCCCCCNc1cc(OC)cc2c(C)ccnc12` [SITAMAQUINE], the IC50 with Leishmania infantum [1] was found to be 7.8 µM; in the test on Leishmania infantum [2] it was 14.3 µM; in the test on Leishmania infantum [3] it was 15.2 µM.

For `COc1cc(NC(C)CCCN)c2ncccc2c1` (configuration not stated) [PRIMAQUINE], the IC50 with Leishmania infantum [2] was 54.9 µM.

On to `CCCCCCCCCCCCCCCCOP(=O)([O-])OCC[N+](C)(C)C` [MILTEFOSINE], for which the IC50 with Leishmania infantum [1] was determined as 5.6 µM; with Leishmania infantum [2] it was 12.9 µM; in the test with Leishmania infantum [3], 13.6 µM.

In the case of `CC[C@@]1(O)C(=O)OCc2c1cc1n(c2=O)Cc2cc3ccccc3nc2-1` [CAMPTOTHECIN], in the test on Leishmania infantum [2], the IC50 is 34.4 µM.

As to `CCN(CC)CCCC(C)Nc1ccnc2cc(Cl)ccc12` (configuration not stated) [CHLOROQUINE], in the test with Leishmania infantum [2], the IC50 is 24.1 µM.

In the case of `CC(=O)N1CCN(c2ccc(OCC3COC(Cn4ccnc4)(c4ccc(Cl)cc4Cl)O3)cc2)CC1` (configuration not stated) [KETOCONAZOLE], the IC50 in the test with Leishmania infantum [2] was determined as 19.3 µM.

As for `OC(c1cc(C(F)(F)F)nc2c(C(F)(F)F)cccc12)C1CCCCN1` (configuration not stated) [MEFLOQUINE], the IC50 with Leishmania infantum [2] came out at 7 µM.

On to `CCCCCCCCCCCCCCCCCCOCC(COP(=O)([O-])OCC[N+](C)(C)C)OC` (configuration not stated) [EDELFOSINE], for which the IC50 with Leishmania infantum [1] stood at 4.8 µM; with Leishmania infantum [2], 11.3 µM; in the test on Leishmania infantum [3] it was 12.9 µM.
